Measured values collected from several papers.
Target: Serine/threonine-protein kinase PLK3 (PLK3, Homo sapiens, UniProt Q9H4B4)

The activity vs control of `Cc1cc(NC(=O)c2cccc3cc(-c4cccc5[nH]nc(N)c45)ccc23)ccc1F` is reported as 92% (enzyme activity; inhibitor; 0.1 µM).
With `Nc1cnc(N2CCc3cc(S(=O)(=O)Nc4c(F)cc(Cl)cc4F)cc(N4CCCC4=O)c32)nc1` the remaining binding was 100% (cell-free assay; competition with immobilised ligand; 1 µM).
For `COc1cc2ncnc(Nc3ccc(Oc4ccccc4)c(C)c3C)c2cc1OC`, the inhibition was -16% (enzyme activity; inhibitor; 1 µM).
`O=C1NC(c2ccccn2)Sc2ccccc21` (stereo not shown) gave a remaining binding of 88% (cell-free assay; competition with immobilised ligand; 1 µM).
With `CS(=O)(=O)Nc1cccc(-c2csc(NC(=O)CSc3nc4nccnc4c(=O)n3CCc3ccccc3)n2)c1` the inhibition was 6% (enzyme activity; inhibitor; 10 µM).
For `O=C(Nc1cnn(-c2csc(C(=O)NC3COC3)c2)c1)Nc1ccccc1Cl`, the remaining activity was 96.1% (enzyme activity; inhibitor; 5 µM).
For `CNC(=O)Nc1ccc2c(c1)[C@@]1(CC2)OC(=O)N(CC(=O)N(Cc2ccc(F)cc2)[C@@H](C)C(F)(F)F)C1=O`, the remaining binding was 84% (cell-free assay; competition with immobilised ligand; 1 µM).
For `CC(C)(O)[C@H]1CC[C@H](Nc2ccc3ncc(-c4cccc(C(F)(F)F)c4)n3n2)CC1`, the remaining activity was 102% (enzyme activity; inhibitor; 1 µM).
The remaining activity of `CCN(CC)c1ccc(C2=NNC(=O)CC2C)cc1[N+](=O)[O-]` (stereo not shown) is reported as 104% (enzyme activity; inhibitor; 10 µM).
`CCCOc1ccc([C@H]2[C@H](C(=O)O)[C@@H](c3ccc4c(c3)OCO4)CN2CC(=O)Nc2c(CC)cccc2CC)cc1` has a remaining binding of 83% (cell-free assay; competition with immobilised ligand; 1 µM).
The remaining signal of `O=C1NC(=O)c2cc(Nc3ccc(F)cc3)c(Nc3ccc(F)cc3)cc21` is reported as 98% (cell-free assay; 0.5 µM).
The inhibition of `CCN(CC)CCNC(=O)c1c(C)[nH]c(/C=C2\C(=O)Nc3ccc(F)cc32)c1C` is reported as -10% (enzyme activity; inhibitor; 0.3 µM).
With `CSc1cccnc1N1CCN(Cc2nc3ccccc3[nH]2)CC1` the remaining binding was 80% (cell-free assay; competition with immobilised ligand; 1 µM).
With `CC(C)(C)c1nc2c(s1)c1nc(N)ncc1c1ccc(NS(=O)(=O)c3c(F)cccc3F)c(F)c12` the remaining activity was 91% (enzyme activity; inhibitor; radiometric; 1 µM).
`COc1ccc2c(O[C@@H]3C[C@H]4C(=O)N[C@]5(C(=O)O)CC5/C=C\CCCCC[C@H](NC(=O)OC5CCCC5)C(=O)N4C3)cc(-c3csc(NC(=O)C(C)C)n3)nc2c1C` (stereo partly shown) gave a remaining binding of 79% (cell-free assay; competition with immobilised ligand; 1 µM).
`CC/C(=N\NC(=O)NCc1cccc(O)c1)c1ccc(O)c(C)c1O` has an inhibition of 2.5% (enzyme activity; inhibitor; 0.1 µM).
`COc1cc2c(Nc3ccc(Br)cc3F)ncnc2cc1OCC1CCN(C)CC1` has a remaining signal of 95% (cell-free assay; 0.5 µM).
For `CCS(=O)(=O)c1cc2cc(C[C@@](O)(CC(C)(C)c3ccc(F)cc3C(N)=O)C(F)(F)F)[nH]c2cn1`, the remaining binding was 99% (cell-free assay; competition with immobilised ligand; 1 µM).
The activity vs control of `Cc1ccc(C(=O)NCc2ccsc2)cc1C#Cc1cn(C(C)C)c2ncnc(N)c12` is reported as 118% (enzyme activity; inhibitor; 1 µM).
With `Cc1ccc(Nc2nccc(N(C)c3ccc4c(C)n(C)nc4c3)n2)cc1S(N)(=O)=O` the inhibition was -9% (enzyme activity; inhibitor; 10 µM).
The remaining signal of `O=c1cc(N2CCOCC2)oc2c(-c3ccccc3)cccc12` is reported as 71.9% (cell-free assay; 0.5 µM).
The inhibition of `CNC(=O)c1cc(Oc2ccc(NC(=O)Nc3ccc(Cl)c(C(F)(F)F)c3)cc2)ccn1` is reported as -12% (enzyme activity; inhibitor; 0.3 µM).
For `O=C(N1CCS(=O)(=O)CC1)N1C[C@H](c2ccc(OC(F)(F)F)cc2)C[C@H](c2nc(C3CC3)no2)C1`, the remaining binding was 98% (cell-free assay; competition with immobilised ligand; 1 µM).
The remaining activity of `Cc1sc(C(=O)NC2COC2)cc1-n1cc(NC(=O)Nc2c(F)cccc2Cl)cn1` is reported as 102% (enzyme activity; inhibitor; 10 µM).
The inhibition of `COc1cc(-c2cc(-c3ccc(N4CCNCC4)cc3)cnc2C)cc(OC)c1OC` is reported as 4% (enzyme activity; inhibitor; 0.1 µM).
